For data set [1] the following is noted: cited from earlier work.
Data set [2] is described as follows: Microsome metabolic stability and predicted hepatic clearance. The class given is in vitro ADME. To be noted: Sprague-Dawley (SD), rat, liver microsomes, pH 7.4. The method, boiled down: (§1)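 Liver microsomes (0.5 mg/mL) incubated with 3 µM test compound in 50 mM phosphate buffer, pH 7.4. After 3 min pre-incubation at 37°C, 5 mM NADPH started the reaction. Samples at 0, 5, 15, 30, 45 and 60 min, quenched in acetonitrile with internal standard, then LC-MS/MS. NADPH-free controls sampled at 0 and 60 min.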

Data set [3] is described as follows: Stability in plasma. The class given is in vitro ADME. The following applies: CD-1, mouse. The method, boiled down:
(§2)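 Test compound at 1 μM incubated at 37°C for up to 4 h in plasma. Sources: CD-1 mouse, SD rat (fresh, from male rats), monkey or human. Aliquots at set times quenched with acetonitrile containing clioquinol as internal standard. Centrifuged at 18,879 rcf for 5 min, and supernatant assayed by LC-MS/MS for compound remaining.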

Data set [4] in a line: Stability in plasma. The class given is in vitro ADME. To be noted: rhesus, monkey. The method, boiled down: as §2
A further data set in a line: Blood-plasma partition. The class given is in vitro ADME. To be noted: SD rat blood, 1 μM, 37°C, 1 hr, mean ± SEM. The method, boiled down:
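Test compound spiked into fresh whole SD rat blood at 1 μM final and held 1 hr at 37°C. Plasma separated by centrifugation (15 min, 4°C, 1750 rcf). Blood and plasma assayed by LC-MS/MS. B/P taken as mean peak-area ratio in blood over plasma. Its SEM was propagated as the square root of summed squared SEM/mean terms, multiplied by B/P.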

Data set [5] is described as follows: Stability in plasma. The class given is in vitro ADME. To be noted: SD, rat. The method, boiled down:
as §2

Data set [6] is described as follows: Thermodynamic solubility, shake-flask method. The following applies: room temperature. The class given is physicochemical. In a few lines: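 Shake-flask method: excess test compound shaken in solvent at room temperature for 72 h after saturation. Centrifuged (18,879 rcf, 10 min) and filtered through 0.22 μm. Dissolved compound quantified by HPLC-UV, in triplicate.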

Data set [7] is described as follows: Pharmacokinetics and bioavailability in SD rats. The following applies: Sprague-Dawley, rat, plasma. The class given is in vivo. In a few lines: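 Male SD rats (300–350 g), cannulated under anesthesia the day before, n = 3 per group. Single dose of 2 mg/kg IV bolus, 20 mg/kg PO (fasted ≥12 h) or 10 mg/kg SC. Co-solvent formulation diluted 5-fold with saline (IV, SC) or water (PO). Blood taken 0.08–48 h, plasma by LC-MS/MS. Non-compartmental analysis; F from dose-normalised extravascular versus IV AUC.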

Data set [8] is described as follows: Microsome metabolic stability and predicted hepatic clearance. The class given is in vitro ADME. The following applies: cynomolgus monkey, liver microsomes, pH 7.4. In a few lines: as §1
For data set [9] the following is noted: in vivo pharmacokinetic studies; cited from earlier work.
The nature of data set [10]: Stability in plasma. The class given is in vitro ADME. The following applies: human. In a few lines: as §2
For data set [11], the system named is Mycobacterium tuberculosis. The following applies: cited from earlier work.
The nature of data set [12]: Solution state pH stability in USP buffers. To be noted: aqueous media pH 1-10, 37°C, up to 48 hrs. The class given is physicochemical. In a few lines: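 Test compound added from DMSO to USP buffers with 0.2% v/v Tween 80: 0.2 M HCl (pH 1–2), 0.2 M acetate (pH 3–5), 0.2 M phosphate (pH 6–8), carbonate (pH 9–10). Held in a 37°C water bath. Aliquots at set times assayed by HPLC-UV for compound remaining. Degradation rate constant derived per buffer.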

Data set [13] is described as follows: Plasma protein binding, centrifugal ultrafiltration. The following applies: Sprague-Dawley, rat, Fraction bound to plasma protein, mean ± SD. The class given is in vitro ADME.
Data set [14] is described as follows: Microsome metabolic stability and predicted hepatic clearance. The class given is in vitro ADME. To be noted: human, liver microsomes, pH 7.4. The method, boiled down: as §1
Data set [15] in a line: Human hepatic clearance by single species scaling using liver blood flow. The following applies: single species (SD rat) scaling of in vivo clearance and liver blood flow.
Data set [16] is described as follows: Microsome metabolic stability and predicted hepatic clearance. The class given is in vitro ADME. To be noted: CD-1, mouse, liver microsomes, pH 7.4. The method, boiled down: as §1
Data set [17] concerns MtMetAPs (MtMetAP1a and MtMetAP1c). To be noted: both MtMetAPs over human MetAPs; cited from earlier work.
In the next data set the target is T1, CYP2C8 (Homo sapiens, UniProt P10632).
T1 sequence (P10632 1-490): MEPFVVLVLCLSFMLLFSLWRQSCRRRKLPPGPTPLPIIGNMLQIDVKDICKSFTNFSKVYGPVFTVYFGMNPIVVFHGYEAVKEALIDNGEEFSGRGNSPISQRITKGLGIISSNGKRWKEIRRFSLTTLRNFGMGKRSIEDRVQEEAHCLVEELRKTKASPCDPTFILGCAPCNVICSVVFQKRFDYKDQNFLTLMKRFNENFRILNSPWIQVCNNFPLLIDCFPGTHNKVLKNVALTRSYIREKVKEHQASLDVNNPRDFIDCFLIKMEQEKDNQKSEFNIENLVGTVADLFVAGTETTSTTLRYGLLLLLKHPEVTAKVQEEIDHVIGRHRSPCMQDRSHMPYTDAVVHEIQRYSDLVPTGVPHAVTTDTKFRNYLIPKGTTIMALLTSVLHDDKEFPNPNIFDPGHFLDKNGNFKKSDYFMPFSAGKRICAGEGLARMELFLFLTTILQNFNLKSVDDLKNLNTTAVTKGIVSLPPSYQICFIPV
In words: CYP reaction phenotyping with rhCYP. The class given is in vitro ADME. To be noted: rhCYP2C8. The method, boiled down: (§3)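 Recombinant human CYP (200 pmol) with 1 µM test compound in 100 mM K2HPO4/10 mM MgCl2, pH 7.4, pre-incubated. Reaction started with 1 mM NADPH. DMSO kept ≤0.1% v/v and acetonitrile ≤1% v/v. Samples at 0, 5, 15, 30 and 60 min, stopped with acetonitrile containing internal standard, then centrifuged. Negative controls lacked NADPH, used insect control cells, or both.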

For data set [18] the following is noted: cited from earlier work. This is another data set of the same source.
In another data set the target is T2, CYP1A2 (Homo sapiens, UniProt P05177).
T2 sequence (P05177 1-516): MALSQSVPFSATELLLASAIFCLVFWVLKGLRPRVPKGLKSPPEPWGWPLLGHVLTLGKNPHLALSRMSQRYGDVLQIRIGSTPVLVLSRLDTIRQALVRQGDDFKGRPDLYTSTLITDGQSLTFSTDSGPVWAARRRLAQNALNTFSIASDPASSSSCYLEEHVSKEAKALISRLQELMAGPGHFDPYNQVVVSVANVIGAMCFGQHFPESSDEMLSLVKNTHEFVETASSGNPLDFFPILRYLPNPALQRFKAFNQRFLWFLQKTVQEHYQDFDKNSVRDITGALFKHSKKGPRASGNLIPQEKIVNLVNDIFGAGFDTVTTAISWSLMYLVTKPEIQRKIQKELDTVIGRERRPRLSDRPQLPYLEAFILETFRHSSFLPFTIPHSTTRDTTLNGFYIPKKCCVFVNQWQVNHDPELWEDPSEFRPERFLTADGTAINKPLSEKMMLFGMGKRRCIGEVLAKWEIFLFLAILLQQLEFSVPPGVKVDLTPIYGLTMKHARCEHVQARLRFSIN
Put plainly: CYP reaction phenotyping with rhCYP. The class given is in vitro ADME. In a few lines:
as §3

The next data set deals with CYP2D6 (Homo sapiens, UniProt P10635). Put plainly: CYP reaction phenotyping with rhCYP. The class given is in vitro ADME. In a few lines:
as §3

Values after ≈ are worked out from the molar mass of the structure shown. Values joined by “and” are separate entries in the source; they are usually repeats but may differ in a detail not shown here. Identical values can stand only once. “Also recorded” adds a separate entry of the source.

Sequence of CYP2D6 (P10635 whole entry): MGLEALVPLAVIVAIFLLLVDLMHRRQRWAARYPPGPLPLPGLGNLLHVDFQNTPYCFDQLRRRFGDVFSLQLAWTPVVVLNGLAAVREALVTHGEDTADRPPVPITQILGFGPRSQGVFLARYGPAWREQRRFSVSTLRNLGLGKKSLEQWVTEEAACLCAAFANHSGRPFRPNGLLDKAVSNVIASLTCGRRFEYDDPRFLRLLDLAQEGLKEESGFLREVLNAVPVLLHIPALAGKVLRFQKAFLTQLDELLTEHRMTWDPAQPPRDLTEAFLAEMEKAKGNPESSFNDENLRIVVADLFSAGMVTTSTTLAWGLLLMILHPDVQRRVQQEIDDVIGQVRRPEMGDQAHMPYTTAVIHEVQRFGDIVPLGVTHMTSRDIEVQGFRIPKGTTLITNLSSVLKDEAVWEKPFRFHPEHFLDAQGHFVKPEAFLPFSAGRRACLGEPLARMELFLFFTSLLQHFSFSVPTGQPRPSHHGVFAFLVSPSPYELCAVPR

In general, NOAEL refers to the highest tested level that showed no adverse finding. A word on the LD50: it is the dose at which mortality reaches 50%. For `CCOCCOCCO` [Transcutol HP], the NOAEL in data set [1] (5% solution administered orally to rats for 90 days) was 1%. The LD50 in data set [1] (acute administration) was > 5000 mg/kg.

By amount remaining is commonly meant what is left of the initial amount, in per cent. What is called Solubility is how much of the substance goes into solution per volume. For orientation: solubility means how much of the substance goes into solution per volume. By Tmax is commonly meant the time at which the peak concentration occurs. One may read the fraction unbound as the share of the substance not bound to proteins or other matrix. With `Oc1c(Br)cc(Cl)c2cccnc12` [CLBQ14, 7-bromo-5-chloroquinolin-8-ol], the fraction remaining at 1 h, 3 µM in data set [2] is 26.8 ± 2.37%; in [8] it was 17.5 ± 0.86%; in data set [14], 35.5 ± 0.33%; in data set [16], 3.7 ± 1.36%. Besides, the recovery at 4 h, 1 μM in the data set “Stability in plasma [3]” worked out at 97.6 ± 2.27%; in the data set “Stability in plasma [4]” it was 105 ± 4.25%; in the data set “Stability in plasma [5]”, 101 ± 13%; in “Stability in plasma [10]” it was 103.7 ± 0.99%. Besides, the “Blood-plasma (B/P) ratio” value in “Blood-plasma partition” is 0.83 and 0.83 ± 0.03. Besides, the Solubility in [6] (water (pH 7)) was found to be 70 µg/mL (≈ 271 µM). Further, the solubility at 72 h in data set [6] (water, pH 7, Solubility) was < 70 µg/mL. For the same compound, the time to peak (Tmax) in [7] (po, 20 mg/kg) is 30 min; in [7] (sc, 10 mg/kg), ~55 min. The “Administered dose excreted unchanged in urine” value in [9] was 0.01%. Further, the “Potency against aged non-growing Mtb” value in [11] was “increased potency”. Moreover, in [11] (replicating Mtb), the “Potency against replicating Mtb” value was “great potency”. Moreover, the “Stability in aqueous media” value in data set [12] is on record as “relatively stable”. In data set [13] (5 μg/mL), this compound came in with a fraction unbound at 1 h, 5 μg/mL of 0.09. This compound also had a fraction unbound at 1 h, 50 μg/mL in data set [13] (50 μg/mL) of 0.017. Also, in data set [15], the “Human hepatic clearance (ClH, human) predicted” value was 11.5 mL/min/kg. Further, the “Selectivity for MtMetAPs over human MetAPs” value in data set [17] is reported as “great selectivity”. The “Contribution to metabolism of CLBQ14” value on CYP2C8 was “may also be a contributor”; on CYP1A2 (rhCYP1A2) it was “metabolized primarily; also recorded: primary contributors”; at CYP2D6 (rhCYP2D6) it was “primary contributors”. In addition, the “calculated log P” value in [18] (25°C / room temperature) was 3.92 ± 0.39. Moreover, in data set [18] (25°C), the “calculated pKa” value was 2.23 ± 0.30. The CLBQ14 turnover result on CYP1A2 (rhCYP1A2, 1 µM, 37°C, 60 mins) is reported as “greater than 50%”; on CYP2D6 (rhCYP2D6, 1 µM, 37°C, 60 mins), “greater than 50%”.

The values are drawn from article PMC7127848 (Drug Design, Development and Therapy, 2020).
